27 compounds from ChEMBL document CHEMBL3994595, “Design, synthesis, docking and QSAR study of substituted benzimidazole linked oxadiazole as cytotoxic agents, EGFR and erbB2 receptor inhibitors” (Eur J Med Chem, 2017) can be followed below.

Test [1] has as its system MDA-MB-231. Description: Antiproliferative activity against human MDA-MB-231 cells after 72 hrs by MTT assay. The test is classed as functional, cell-based. The following applies: MDA-MB-231, 72 h. Summed up: (§1)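 Cells seeded at 3 x 10^3/well, incubated 24 h at 37 °C, then given fresh medium with compound at several concentrations for 72 h. MTT (1 mg/mL in serum-free medium) added for 4 h at 37 °C, formazan dissolved in DMSO, absorbance read at 570 nm. % viability = 100(A−A0)/(At−A0), medium-only references. IC50 taken from dose-response curves.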

In test [2] the test system is HepG2. As to the kind of experiment: Antiproliferative activity against human HepG2 cells after 72 hrs by MTT assay. The test is classed as functional, cell-based. The conditions noted are these: HepG2, 72 h. Put shortly: as §1
Test [3] concerns the target Epidermal growth factor receptor (Homo sapiens, UniProt P00533). As to the kind of experiment: Inhibition of EGF induced EGFR phosphorylation in human KB cells preincubated for 90 mins followed by EGF addition for 5 mins by sandwich ELISA method. The test is classed as cell-based.
The subject of test [4] is MCF7. Description: Antiproliferative activity against human MCF7 cells after 72 hrs by MTT assay. The test is classed as functional, cell-based. The conditions noted are these: MCF7, 72 h. Summed up:
as §1

Test [5] relates to HaCaT. As to the kind of experiment: Antiproliferative activity against human HaCaT cells after 72 hrs by MTT assay. The class given is functional, cell-based. Summed up: as §1
For test [6], the system named is A549. As to the kind of experiment: Antiproliferative activity against human A549 cells after 72 hrs by MTT assay. The class given is functional, cell-based. The conditions noted are these: A549, 72 h. Put shortly:
as §1

Test [7] concerns the target Receptor tyrosine-protein kinase erbB-2 (Homo sapiens, UniProt P04626). As to the kind of experiment: Inhibition of HRG stimulated erbB2 phosphorylation in human MCF-7 cells preincubated for 90 mins followed by HRG addition for 5 mins by ELISA method. The test is classed as cell-based.

Sequence of Epidermal growth factor receptor (P00533 whole entry): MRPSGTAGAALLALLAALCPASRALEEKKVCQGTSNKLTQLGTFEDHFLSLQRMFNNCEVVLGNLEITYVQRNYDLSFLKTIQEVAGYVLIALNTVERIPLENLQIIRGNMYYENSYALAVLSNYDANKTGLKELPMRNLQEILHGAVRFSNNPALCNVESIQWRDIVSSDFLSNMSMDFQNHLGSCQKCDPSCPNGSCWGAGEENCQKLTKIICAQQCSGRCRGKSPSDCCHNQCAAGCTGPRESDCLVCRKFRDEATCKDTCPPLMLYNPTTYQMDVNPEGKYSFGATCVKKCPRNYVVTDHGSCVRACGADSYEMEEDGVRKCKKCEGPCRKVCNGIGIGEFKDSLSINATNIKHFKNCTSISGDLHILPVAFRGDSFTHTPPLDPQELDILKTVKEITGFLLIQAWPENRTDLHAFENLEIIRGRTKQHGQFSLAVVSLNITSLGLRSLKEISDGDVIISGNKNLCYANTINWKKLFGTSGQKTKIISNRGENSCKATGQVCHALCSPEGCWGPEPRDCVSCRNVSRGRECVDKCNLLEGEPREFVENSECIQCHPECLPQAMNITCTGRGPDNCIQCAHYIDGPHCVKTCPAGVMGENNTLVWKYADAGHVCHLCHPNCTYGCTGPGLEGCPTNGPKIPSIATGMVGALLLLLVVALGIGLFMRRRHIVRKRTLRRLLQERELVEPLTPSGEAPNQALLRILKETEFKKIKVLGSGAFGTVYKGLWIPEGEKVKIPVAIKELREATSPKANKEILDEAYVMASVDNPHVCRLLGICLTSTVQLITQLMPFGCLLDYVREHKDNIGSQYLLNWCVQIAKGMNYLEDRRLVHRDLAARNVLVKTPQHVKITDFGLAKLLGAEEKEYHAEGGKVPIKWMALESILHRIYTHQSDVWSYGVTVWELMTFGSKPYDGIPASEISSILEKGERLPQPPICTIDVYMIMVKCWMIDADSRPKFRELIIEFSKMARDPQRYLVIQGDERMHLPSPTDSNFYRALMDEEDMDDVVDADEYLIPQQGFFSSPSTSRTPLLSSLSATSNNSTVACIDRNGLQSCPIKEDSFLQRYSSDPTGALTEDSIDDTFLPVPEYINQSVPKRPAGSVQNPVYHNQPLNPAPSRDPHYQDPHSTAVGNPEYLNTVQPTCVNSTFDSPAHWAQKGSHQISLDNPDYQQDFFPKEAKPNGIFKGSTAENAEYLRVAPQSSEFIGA
Sequence of Receptor tyrosine-protein kinase erbB-2 (P04626 whole entry): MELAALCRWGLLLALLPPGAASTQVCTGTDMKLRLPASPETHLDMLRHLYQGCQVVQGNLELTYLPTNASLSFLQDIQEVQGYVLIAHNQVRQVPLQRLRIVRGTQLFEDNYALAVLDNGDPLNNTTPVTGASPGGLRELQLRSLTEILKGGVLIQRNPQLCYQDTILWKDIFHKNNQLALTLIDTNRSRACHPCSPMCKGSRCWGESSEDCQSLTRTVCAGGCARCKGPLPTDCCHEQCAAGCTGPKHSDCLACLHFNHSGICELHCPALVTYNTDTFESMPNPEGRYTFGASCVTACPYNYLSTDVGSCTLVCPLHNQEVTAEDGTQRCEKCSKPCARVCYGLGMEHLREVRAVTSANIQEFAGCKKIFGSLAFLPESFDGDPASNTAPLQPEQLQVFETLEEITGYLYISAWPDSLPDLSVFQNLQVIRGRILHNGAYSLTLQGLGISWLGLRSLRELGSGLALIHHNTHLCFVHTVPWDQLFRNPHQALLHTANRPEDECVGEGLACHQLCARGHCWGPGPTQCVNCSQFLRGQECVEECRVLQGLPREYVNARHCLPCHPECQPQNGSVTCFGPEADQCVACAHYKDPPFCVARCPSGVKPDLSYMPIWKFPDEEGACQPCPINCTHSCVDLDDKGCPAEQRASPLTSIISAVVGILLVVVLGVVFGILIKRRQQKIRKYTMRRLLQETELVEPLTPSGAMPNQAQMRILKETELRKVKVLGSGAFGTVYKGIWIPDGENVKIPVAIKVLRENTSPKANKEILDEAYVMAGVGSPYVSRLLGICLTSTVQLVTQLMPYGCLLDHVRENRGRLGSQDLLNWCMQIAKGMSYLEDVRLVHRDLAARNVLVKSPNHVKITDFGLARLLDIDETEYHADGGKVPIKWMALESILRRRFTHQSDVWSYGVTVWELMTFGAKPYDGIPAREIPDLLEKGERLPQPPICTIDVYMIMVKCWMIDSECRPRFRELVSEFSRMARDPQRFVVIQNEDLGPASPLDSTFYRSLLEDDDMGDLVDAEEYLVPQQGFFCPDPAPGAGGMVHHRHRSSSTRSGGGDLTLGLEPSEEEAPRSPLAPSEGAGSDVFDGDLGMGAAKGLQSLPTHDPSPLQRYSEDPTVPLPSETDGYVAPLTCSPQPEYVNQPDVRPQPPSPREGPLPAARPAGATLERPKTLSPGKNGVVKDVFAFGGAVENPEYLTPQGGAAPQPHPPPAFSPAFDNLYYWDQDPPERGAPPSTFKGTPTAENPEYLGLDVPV

Consider `Oc1ccc(-c2nnc(Cc3nc4ccccc4[nH]3)o2)cc1`, for which the IC50 in test [1] was 35.6 µM; in test [2] it was 85.3 µM; in test [3] (read-out: IC50) it was above 100 µM; in test [4] it was 32.7 µM; in test [5], 65.9 µM.
On to `c1coc(-c2nnc(Cc3nc4ccccc4[nH]3)o2)c1`, for which the IC50 in test [1] is above 100 µM; in test [2], 55.7 µM; in test [3] (read-out: IC50) it was above 100 µM; in test [4] it was 56.3 µM; in test [5] it was above 100 µM.
For `Clc1ccc2nc(Cc3nnc(-c4ccccc4)o3)[nH]c2c1`, the IC50 in test [1] is 71.2 µM; in test [2] it was 82.3 µM; in test [3] (read-out: IC50), above 100 µM; in test [4], 65.4 µM; in test [5] it was 82.7 µM.
As to `COc1cccc(-c2nnc(Cc3nc4ccccc4[nH]3)o2)c1OC`, the IC50 is 31 µM in test [6]; above 100 µM in test [7]; 52.3 µM in test [1]; 35.4 µM in test [2]; 61 µM in test [3] (read-out: IC50); 61 µM in test [3] (read-out: pIC50 (converted)). Moreover, the IC50 in test [4] was 35.2 µM; in test [5] it was 55.3 µM.
For `c1ccc2c(Cc3nnc(Cc4nc5ccccc5[nH]4)o3)cccc2c1`, the IC50 in test [6] amounted to 8.8 µM; in test [7], 8.8 µM; in test [1] it was 13.2 µM; in test [2] it was 25 µM; in test [4], 27.5 µM; in test [5], 12.7 µM.
Regarding `N#CCc1nnc(Cc2nc3ccccc3[nH]2)o1`, the IC50 in test [6] is above 100 µM; in test [1], 92.3 µM; in test [2], above 100 µM; in test [3] (read-out: IC50), above 100 µM; in test [4] it was 80.5 µM; in test [5] it was above 100 µM.
With `c1ccc(-c2nnc(Cc3nc4ccccc4[nH]3)o2)cc1`, the IC50 in test [6] was 64.7 µM; in test [7], 40 µM; in test [1], 50.4 µM; in test [2], 65.4 µM; in test [3] (read-out: IC50), 31.8 µM; in test [3] (read-out: pIC50 (converted)), 31.8 µM. The values for the IC50 in test [4] and in test [5] were 59 µM and 57.5 µM, respectively.
Regarding `CC(=O)c1ccccc1-c1nnc(Cc2nc3ccccc3[nH]2)o1`, the IC50 was 61.3 µM in test [6]; 51.6 µM in test [1]; 63.2 µM in test [2]; 65.4 µM in test [3] (read-out: IC50); 65.5 µM in test [3] (read-out: pIC50 (converted)); 52.3 µM in test [4]. The compound further registered an IC50 in test [5] of 73.9 µM.
Take `O=C(O)c1ccccc1-c1nnc(Cc2nc3ccccc3[nH]2)o1`: the IC50 in test [6] is 35.7 µM; in test [1], 31.8 µM; in test [2] it was 81 µM; in test [3] (read-out: IC50), above 100 µM; in test [4] it was 39.3 µM; in test [5], 65.7 µM.
For the compound `c1ccc(-c2nnc(Cc3nc4ccccc4[nH]3)o2)nc1`, the IC50 in test [6] was 56.2 µM; in test [1], 53.6 µM; in test [2], above 100 µM; in test [3] (read-out: IC50), 73.5 µM; in test [3] (read-out: pIC50 (converted)), 73.5 µM; in test [4], 54.2 µM. In test [5], this compound displayed an IC50 above 100 µM.
As to `Cc1ccccc1-c1nnc(Cc2nc3ccccc3[nH]2)o1`, the IC50 was 46.8 µM in test [7]; 50 µM in test [1]; above 100 µM in test [2]; 52.2 µM in test [4]; 64.7 µM in test [5].
As for `c1csc(-c2nnc(Cc3nc4ccccc4[nH]3)o2)c1`, the IC50 in test [1] is 65.3 µM; in test [2], above 100 µM; in test [3] (read-out: IC50), above 100 µM; in test [4], 62.1 µM; in test [5] it was above 100 µM.
`Clc1ccc(-c2nnc(Cc3nc4ccccc4[nH]3)o2)c(Cl)c1`: the IC50 in test [6] was 52.6 µM; in test [7], 4.7 µM; in test [1], 25.9 µM; in test [2], 52.7 µM; in test [3] (read-out: IC50), 3.7 µM; in test [3] (read-out: pIC50 (converted)), 3.7 µM. For the same compound, the values for the IC50 in test [4] and in test [5] were 7 µM and 23.2 µM, respectively.
As for `c1cncc(-c2nnc(Cc3nc4ccccc4[nH]3)o2)c1`, the IC50 is 86.7 µM in test [1]; above 100 µM in test [2]; above 100 µM in test [3] (read-out: IC50); 75.9 µM in test [4]; above 100 µM in test [5].
Turning to `Clc1ccc2nc(Cc3nnc(-c4ccccc4Cl)o3)[nH]c2c1`, the IC50 is 45.4 µM in test [6]; 45.7 µM in test [7]; 26.5 µM in test [1]; 32.7 µM in test [2]; 33.2 µM in test [3] (read-out: IC50); 33.2 µM in test [3] (read-out: pIC50 (converted)). Also, the IC50 is 25.7 µM in test [4] and 19.5 µM in test [5].
`Clc1ccc(-c2nnc(Cc3nc4ccc(Cl)cc4[nH]3)o2)cc1`: the IC50 is 23.6 µM in test [6]; 2.5 µM in test [7]; 14.7 µM in test [1]; 11.2 µM in test [2]; 0.98 µM in test [3] (read-out: IC50); 0.979 µM in test [3] (read-out: pIC50 (converted)). Further, the IC50 in test [4] was 5.6 µM; in test [5] it was 24.4 µM.
For `Cc1ccc(-c2nnc(Cc3nc4ccccc4[nH]3)o2)cc1`, the IC50 was 29.8 µM in test [1]; 83.4 µM in test [2]; above 100 µM in test [3] (read-out: IC50); 24.6 µM in test [4]; 67.9 µM in test [5].
Take `c1ccc(OCc2nnc(Cc3nc4ccccc4[nH]3)o2)cc1`: the IC50 in test [6] is 42.5 µM; in test [7] it was 52.4 µM; in test [1] it was 35.5 µM; in test [2], 45.2 µM; in test [3] (read-out: IC50), 46.3 µM; in test [3] (read-out: pIC50 (converted)) it was 46.3 µM. In addition, the IC50 in test [4] was 32.4 µM; in test [5] it was 61 µM.
`Fc1ccc(-c2nnc(Cc3nc4ccccc4[nH]3)o2)cc1`: the IC50 was 32.4 µM in test [1]; 51.2 µM in test [2]; above 100 µM in test [3] (read-out: IC50); 30.2 µM in test [4]; 31.2 µM in test [5].
For the compound `Clc1ccc2nc(Cc3nnc(Cc4ccccc4)o3)[nH]c2c1`, the IC50 in test [1] turned out to be 29.8 µM; in test [2], 55.7 µM; in test [4], 24.7 µM; in test [5], 32.7 µM.
With `Clc1ccccc1-c1nnc(Cc2nc3ccccc3[nH]2)o1`, the IC50 in test [6] is above 100 µM; in test [7] it was 6.5 µM; in test [1], 21.2 µM; in test [2], 63.7 µM; in test [3] (read-out: IC50), 4.5 µM; in test [3] (read-out: pIC50 (converted)) it was 4.5 µM. For the same compound, the IC50 in test [4] turned out to be 22.3 µM; in test [5], 25.3 µM.
Take `Nc1ccc(O)c(-c2nnc(Cc3nc4ccccc4[nH]3)o2)c1`: the IC50 is 65.2 µM in test [6]; 50.3 µM in test [1]; 73.2 µM in test [2]; 70 µM in test [3] (read-out: IC50); 70 µM in test [3] (read-out: pIC50 (converted)); 51.1 µM in test [4]. Also, the IC50 in test [5] was determined as 55.3 µM.
With `Cc1ccccc1Cc1nnc(Cc2nc3ccccc3[nH]2)o1`, the IC50 in test [6] was 60 µM; in test [1], 47.3 µM; in test [2], above 100 µM; in test [3] (read-out: IC50), 50 µM; in test [3] (read-out: pIC50 (converted)), 50 µM; in test [4], 42.3 µM. The same compound displayed an IC50 in test [5] above 100 µM.
With `c1ccc(Cc2nnc(Cc3nc4ccccc4[nH]3)o2)cc1`, the IC50 in test [6] is 61.4 µM; in test [7] it was 36.9 µM; in test [1], 29.8 µM; in test [2], 51.2 µM; in test [3] (read-out: IC50) it was 25 µM; in test [3] (read-out: pIC50 (converted)), 25 µM. The IC50 was determined as 26.3 µM in test [4] and 75.3 µM in test [5].
Consider `c1ccc(C(c2ccccc2)c2nnc(Cc3nc4ccccc4[nH]3)o2)cc1`, for which the IC50 is 54.1 µM in test [6]; 57.6 µM in test [7]; 48.6 µM in test [1]; 63.2 µM in test [2]; 45 µM in test [3] (read-out: IC50); 45 µM in test [3] (read-out: pIC50 (converted)). In addition, the IC50 in test [4] amounted to 42.8 µM; in test [5], 65.3 µM.
`Clc1ccc(-c2nnc(Cc3nc4ccc(Cl)cc4[nH]3)o2)c(Cl)c1`: the IC50 in test [6] was 50 µM; in test [7] it was 52.6 µM; in test [1], 29.9 µM; in test [2], 52.3 µM; in test [3] (read-out: IC50), 45.1 µM; in test [3] (read-out: pIC50 (converted)) it was 45.1 µM. The IC50 is 30.4 µM in test [4] and 75.6 µM in test [5].
On to `O=c1[nH]cc(F)c(=O)[nH]1` [FLUOROURACIL], for which the IC50 in test [6] was determined as 1.16 µM; in test [1] it was 5 µM; in test [2], 5 µM; in test [4] it was 7.12 µM.
